Entries after “also recorded” stand apart in the source; their conditions may differ. Like-named read-outs stand apart in the source and are kept apart here.
Legend:
URAT1 = settings: cited from earlier work; for URAT1 activity: metabolites of verinurad
[1] = human; cited from earlier work
[2] = format: in vivo, human; settings: for Tmax: male, human, plasma, po
In short: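 Healthy men (18–65 y, sUA ≥4.5 mg/dL) took oral doses once daily, about 30–35 min after a moderate-fat breakfast. […] Plasma was sampled predose to 24 h on days 7, 14 and 21. Acetonitrile precipitation with deuterated internal standard, then LC/MS/MS (LLOQ 0.100 ng/mL). Log GMRs (90% CI) for single agent vs day 14 came from a mixed-effects model.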

[3] = format: in vivo, human
In short: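 Urine was collected as total catch over 0–6, 6–12 and 12–24 h postdose on days 7 (alone), 14 (combination) and 21, under once-daily oral dosing in healthy men. Verinurad was measured by LC/MS/MS, linear 2.00–1000 ng/mL. Ae0-24, fe0-24 and CLR0-24 were derived. Log-transformed parameters were compared as geometric mean ratios with 90% CI using a mixed-effects model (treatment fixed, subject random).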

serum urate (sUA) = assay: Serum urate pharmacodynamics; format: in vivo, human; settings: for Change in sUA at 24 hours: steady state, 24 hours postdose
In short: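 Healthy men were dosed orally once daily, each drug alone for 7 days, and serum was sampled predose to 24 h postdose on days 1, 7, 14 and 21. A central laboratory assayed serum urate. Baseline was the mean of all day −1 values. Maximum percentage change from baseline was taken per subject and averaged per group. A mixed-effects model used treatment as fixed effect, baseline as covariate and subject as random effect.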

uric acid = assay: Urinary uric acid pharmacodynamics; format: in vivo, human; settings: arithmetic mean (95%CI); for AeUR, % Change From baseline / CLUR, % Change From baseline / FEUA, % Change From baseline: day 7 of treatment vs day −1
Safety/tolerability = format: in vivo, human; settings: for Tolerability: multiple once-daily oral doses, alone or in combination, healthy adult males; for Subjects with an increase from baseline in serum creatinine (sCr): none had sCr ≥1.5 × baseline
major CYPs = settings: ref Ardea Biosciences, Inc., data on file; cited from earlier work
[4] = format: in vivo, human; settings: febuxostat 80 mg + verinurad 2.5 mg
[5] = verinurad 2.5 mg combined with febuxostat 80 mg vs alone
[6] = VERU 2.5 mg + FBX 80 mg once daily oral, day 14, geometric mean
[7] = VERU 2.5 mg + FBX 80 mg once daily oral, day 14, mean (SD)
[8] = VERU 2.5 mg once daily oral alone, day 7 or 21, geometric mean
[9] = VERU 2.5 mg once daily oral alone, day 7 or 21, mean (SD)
[10] = VERU 10 mg + FBX 40 mg once daily oral, day 14, geometric mean
[11] = VERU 10 mg + FBX 40 mg once daily oral, day 14, mean (SD)
[12] = VERU 10 mg once daily oral alone, day 7 or 21, geometric mean
[13] = VERU 10 mg once daily oral alone, day 7 or 21, mean (SD)
[14] = verinurad 2.5 mg once daily alone
[15] = verinurad 10 mg once daily alone
[16] = VERU 2.5 mg once daily, Day 7 of Treatment (0 to 24 Hours)
[17] = febuxostat 40 mg once daily alone
[18] = febuxostat 80 mg once daily alone

In the case of `CC(C)(Sc1ccncc1-c1ccc(C#N)c2ccccc12)C(=O)OC1OC(C(=O)O)C(O)C(O)C1O` (stereo not shown) [M1], the URAT1 activity (URAT1) is listed as “devoid of URAT1 activity” and the “Circulating level in blood relative to verinurad” value [1] is listed as “equimolar to verinurad”.

For `CC(C)(Sc1cc[n+]([O-])cc1-c1ccc(C#N)c2ccccc12)C(=O)OC1OC(C(=O)O)C(O)C(O)C1O` (stereo not shown) [M8], the URAT1 activity (URAT1) is listed as “devoid of URAT1 activity” and the “Circulating level in blood relative to verinurad” value [1] is listed as “equimolar to verinurad”.

For `CC(C)(Sc1ccncc1-c1ccc(C#N)c2ccccc12)C(=O)O` [verinurad, Verinurad], the Tmax ([2]; 2.5 mg) was 4 h, the Tmax ([2]; 10 mg) was 2.75 h and the “Effect of febuxostat 40 mg on plasma exposure / PK parameters of verinurad 10 mg” value ([2]; once-daily co-administration, healthy males) was “no effect; also recorded: unaffected; also recorded: not influenced”. The “Increase in AUC0-24 of verinurad” value [2, 5] was 33%, the “Increase in Cmax of verinurad” value [2, 5] was 25% and the “Effect on Tmax of verinurad” value ([2]; verinurad 2.5 mg in the presence of febuxostat 80 mg) was “remained unchanged”. For the same molecule, the “Ae0-24 of verinurad (excreted unchanged in urine)” value [3, 6] was 30.0 [21.6‐41.6] μg, the CLR0-24 of verinurad [3, 6] was 14.4 mL/min and the fe0-24 of verinurad [3, 6] was 1.20%. The “Ae0-24 of verinurad (excreted unchanged in urine)” value ([3]; VERU 2.5 mg + FBX 80 mg once daily oral, day 14, geometric mean, listed as VERU) was 30.0 µg, the “Ae0-24 of verinurad (excreted unchanged in urine)” value [3, 7] was 32.3 (12.2) μg and the CLR0-24 of verinurad [3, 7] was 15.4 (5.97) mL/min. The fe0-24 of verinurad [3, 7] was 1.29 (0.490) %, the “Ae0-24 of verinurad (excreted unchanged in urine)” value [3, 8] was 21.2 [14.8‐30.5] μg and the CLR0-24 of verinurad [3, 8] was 13.6 mL/min. The fe0-24 of verinurad [3, 8] was 0.849%, the “Ae0-24 of verinurad (excreted unchanged in urine)” value ([3]; VERU 2.5 mg once daily oral alone, day 7 or 21, geometric mean, listed as VERU) was 21.2 µg and the “Ae0-24 of verinurad (excreted unchanged in urine)” value [3, 9] was 23.3 (10.1) μg. The CLR0-24 of verinurad [3, 9] was 15.1 (7.29) mL/min, the fe0-24 of verinurad [3, 9] was 0.932 (0.405) % and the “Ae0-24 of verinurad (excreted unchanged in urine)” value [3, 10] was 97.6 µg. The CLR0-24 of verinurad [3, 10] was 15.2 mL/min, the fe0-24 of verinurad [3, 10] was 0.976% and the “Ae0-24 of verinurad (excreted unchanged in urine)” value [3, 11] was 106 (44.2) μg. For the same molecule, the CLR0-24 of verinurad [3, 11] was 16.2 (5.43) mL/min, the fe0-24 of verinurad [3, 11] was 1.06 (0.442) % and the “Ae0-24 of verinurad (excreted unchanged in urine)” value [3, 12] was 86.8 µg. For the same molecule, the CLR0-24 of verinurad [3, 12] was 12.4 mL/min, the fe0-24 of verinurad [3, 12] was 0.868% and the “Ae0-24 of verinurad (excreted unchanged in urine)” value [3, 13] was 97.2 (49.7) μg. The CLR0-24 of verinurad [3, 13] was 13.6 (5.04) mL/min, the fe0-24 of verinurad [3, 13] was 0.972 (0.497) % and the “Increase in Ae0-24 of verinurad” value ([3]; verinurad 2.5 mg in the presence of febuxostat 80 mg vs alone) was 41%. The “Maximal reduction in serum urate” value (serum urate (sUA); [14]) was 38%, the “Mean maximal change from baseline in sUA at steady state” value (“Mean maximal change from baseline” below) (serum urate (sUA); [14]) was −37.8% and the “Change in sUA at 24 hours” value (serum urate (sUA); [14]) was −19.9%. For the same molecule, the “Maximal reduction in serum urate” value (serum urate (sUA); [15]) was 56%, the “Mean maximal change from baseline” value (serum urate (sUA); [15]) was −56.3% and the “Change in sUA at 24 hours” value (serum urate (sUA); [15]) was −38.0%. The “AeUR (amount of uric acid recovered in urine)” value (uric acid; [16]) was 620 (485 to 755) mg, the “FEUA (fractional excretion of uric acid)” value (uric acid; [16]) was 7.55 (6.83 to 8.26) % and the “AeUR, % Change From baseline” value (uric acid; VERU 2.5 mg once daily) was −21.0%. The “CLUR, % Change From baseline” value (uric acid; VERU 2.5 mg once daily) was 10.7 (−7.92 to 29.3) %, the “FEUA, % Change From baseline” value (uric acid; VERU 2.5 mg once daily) was 17.2% and the “AeUR, % Change From baseline” value (uric acid; VERU 10 mg once daily) was −17.0%. For the same molecule, the “CLUR, % Change From baseline” value (uric acid; VERU 10 mg once daily) was 65.8 (14.2, 117) %, the “FEUA, % Change From baseline” value (uric acid; VERU 10 mg once daily) was 105% and the Tolerability (Safety/tolerability) was “generally well tolerated”. The “Subjects with an increase from baseline in serum creatinine (sCr)” value (shortened to “Subjects with an increase from baseline”) (Safety/tolerability; verinurad 2.5 mg) was 3 subjects, the “Subjects with mild headache (only AE considered possibly related to verinurad)” value (Safety/tolerability; verinurad 10 mg-alone group, resolved without treatment) was 1 subject and the “Subjects with an increase from baseline” value (Safety/tolerability; verinurad 10 mg) was 2 subjects. The “Potency in inhibiting URAT1” value (URAT1) was “high potency” and the “Inhibition of the major CYPs” value (major CYPs) was “does not inhibit”.

In the case of `Cc1nc(-c2ccc(OCC(C)C)c(C#N)c2)sc1C(=O)O` [febuxostat, Febuxostat, reference compound], the “Effect on Tmax of febuxostat” value [4] is reported as “remained unchanged”, the “Maximal reduction in serum urate” value (serum urate (sUA); [17]) is reported as 49% and the “Mean maximal change from baseline” value (serum urate (sUA); [17]) is reported as −49.1%. The “Change in sUA at 24 hours” value (serum urate (sUA); [17]) was −36.9%, the “Maximal reduction in serum urate” value (serum urate (sUA); [18]) was 57% and the “Mean maximal change from baseline” value (serum urate (sUA); [18]) was −57.5%. For the same molecule, the “Change in sUA at 24 hours” value (serum urate (sUA); [18]) was −45.4%, the “AeUR, % Change From baseline” value (uric acid; FBX 40 mg once daily) was −64.1% and the “CLUR, % Change From baseline” value (uric acid; FBX 40 mg once daily) was −34.4 (−45.3 to −23.5) %. For the same molecule, the “FEUA, % Change From baseline” value (uric acid; FBX 40 mg once daily) was −24.5%, the “AeUR, % Change From baseline” value (uric acid; FBX 80 mg once daily) was −72.4% and the “CLUR, % Change From baseline” value (uric acid; FBX 80 mg once daily) was −42.0 (−50.8 to −33.2) %. The “FEUA, % Change From baseline” value (uric acid; FBX 80 mg once daily) was −35.2%, the “Subjects with an increase from baseline” value (Safety/tolerability; febuxostat 40 mg) was 1 subjects and the “Subjects with an increase from baseline” value (Safety/tolerability; febuxostat 80 mg) was 2 subjects. For the same molecule, the Tolerability (Safety/tolerability) was “generally well tolerated”.
